Measurements gathered from unrelated publications.
Protocols differ between the studies behind these lines.
BRAF: Serine/threonine-protein kinase B-raf (BRAF, Homo sapiens, UniProt P15056)
BRAF V600E: Serine/threonine-protein kinase B-raf (BRAF, Homo sapiens, UniProt P15056, V600E)

SMILES	target	test	setting	inhibition [%]
CS(=O)(=O)Nc1cccc(-c2csc(NC(=O)CSc3nc4nccnc4c(=O)n3CCc3ccccc3)n2)c1	BRAF	enzyme activity, inhibitor	10 µM	1
CN(C)C1CCN(CC#Cc2nn(C3CCCC3)c3nc(NCc4ccccc4)ncc23)C1 (centres unmarked)	BRAF	enzyme activity, inhibitor, FRET	10 µM	1
CCOc1cc(-c2nncn2C)ccc1Nc1ncc2cc(C)nc(NCC(C)(C)C)c2n1	BRAF	cell-free assay, TR-FRET	1 µM	≤ 15
Cc1ccc(C(CS(=O)(=O)c2ccccc2)=NNC2=NC(=O)C(=NNc3ccccc3)S2)cc1	BRAF V600E	enzyme activity, inhibitor, ATP luminescence	0.1 µM	54
Cn1cncc1C1=CN(c2ncnc3[nH]cnc23)CCS1	BRAF	enzyme activity, inhibitor, radiometric	2 µM	35.1
COc1cc2ncnc(Nc3ccc(Oc4ccccc4)cc3C)c2cc1OC	BRAF	enzyme activity, inhibitor	1 µM	7
COc1cc(-c2cc(-c3ccc(N4CCNCC4)cc3)cnc2N)cc(OC)c1OC	BRAF V600E	enzyme activity, inhibitor	0.1 µM	5
Cc1ccc(C(CS(=O)(=O)c2ccccc2)=NNC(N)=S)cc1	BRAF V600E	enzyme activity, inhibitor, ATP luminescence	10 nM	31
O=C(CSc1nc2nccnc2c(=O)n1CCc1ccccc1)Nc1nccs1	BRAF V600E	enzyme activity, inhibitor	10 µM	-2
Cc1ccc(N=Nc2sc(NN=C(CS(=O)(=O)c3ccccc3)c3ccc(C)cc3)nc2C)cc1	BRAF V600E	enzyme activity, inhibitor, ATP luminescence	10 µM	87
COc1cc2nccc(Oc3ccc(NC(=O)c4c5n(n(-c6ccc(F)cc6)c4=O)CCCC5)cc3)c2cc1OC	BRAF	enzyme activity, inhibitor	0.1 µM	18
